What all share (parameters): scale not given: the % may be the effect or the level left
Experiment [1] can be described thus: Antiplatelet activity against rabbit platelets assessed as inhibition of PAF-induced platelet aggregation at 25 ug/ml preincubated for 3 mins by turbidimetric method. Format: functional, Oryctolagus cuniculus. A digest of the protocol:
(§1)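 Washed rabbit platelets were preincubated with test sample or 0.5% DMSO vehicle for 3 min at 37 °C. Inducers were thrombin 0.1 U/mL, arachidonic acid 100 μM, collagen 10 μg/mL or PAF 2 nM. Turbidimetric read-out took platelet suspension absorbance as 0% and platelet-free Tyrode's as 100% aggregation, measured at 6 min. Results are mean ± SEM with n per entry.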

Experiment [2] deals with Aorta. Description: Vasorelaxation activity in rat aorta assessed as inhibition of K+-induced contraction at 12.5 ug/ml preincubated for 15 mins relative to control. The class given is functional. The method in brief: (§2)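 Rat aorta was preincubated with test sample or 0.1% DMSO vehicle at 37 °C for 15 min. Contraction was then evoked with high K+ (80 mM) or norepinephrine (3 μM). Response is expressed as percent of control contraction, mean ± SEM, n = 3.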

The subject of experiment [3] is Aorta. Nature of the experiment: Vasorelaxation activity in rat aorta assessed as inhibition of K+-induced contraction at 3.8 ug/ml preincubated for 15 mins relative to control. The class given is functional. A digest of the protocol: as §2
In experiment [4] the test system is Aorta. Nature of the experiment: Vasorelaxation activity in rat aorta assessed as inhibition of norepinephrine-induced phasic contraction at 12.5 ug/ml preincubated for 15 mins relative to control. Format: functional. The method in brief: as §2
Experiment [5] concerns Aorta. Description: Vasorelaxation activity in rat aorta assessed as inhibition of norepinephrine-induced tonic contraction at 12.5 ug/ml preincubated for 15 mins relative to control. The class given is functional. The method in brief:
as §2

Experiment [6] is described as follows: Antiplatelet activity against rabbit platelets assessed as inhibition of thrombin-induced platelet aggregation at 25 ug/ml preincubated for 3 mins by turbidimetric method. The class given is functional, Oryctolagus cuniculus. A digest of the protocol:
as §1

A short description of experiment [7]: Antiplatelet activity against rabbit platelets assessed as inhibition of arachidonic acid-induced platelet aggregation at 25 ug/ml preincubated for 3 mins by turbidimetric method. The class given is functional, Oryctolagus cuniculus. The method in brief:
as §1

A short description of experiment [8]: Antiplatelet activity against rabbit platelets assessed as inhibition of collagen-induced platelet aggregation at 25 ug/ml preincubated for 3 mins by turbidimetric method. Format: functional, Oryctolagus cuniculus. A digest of the protocol: as §1
For experiment [9], the system named is Aorta. Description: Vasorelaxation activity in rat aorta assessed as inhibition of norepinephrine-induced phasic contraction at 1 ug/ml preincubated for 15 mins relative to control. The class given is functional. A digest of the protocol: as §2
Experiment [10] has as its system Aorta. Description: Vasorelaxation activity in rat aorta assessed as inhibition of norepinephrine-induced tonic contraction at 1 ug/ml preincubated for 15 mins relative to control. Format: functional. The method in brief:
as §2

The nature of experiment [11]: Antiplatelet activity against rabbit platelets assessed as inhibition of PAF-induced platelet aggregation at 100 ug/ml preincubated for 3 mins by turbidimetric method. The class given is functional, Oryctolagus cuniculus. A digest of the protocol: as §1
Experiment [12] can be described thus: Antiplatelet activity against rabbit platelets assessed as inhibition of PAF-induced platelet aggregation at 50 ug/ml preincubated for 3 mins by turbidimetric method. The class given is functional, Oryctolagus cuniculus. A digest of the protocol:
as §1

A short description of experiment [13]: Antiplatelet activity against rabbit platelets assessed as inhibition of PAF-induced platelet aggregation at 20 ug/ml preincubated for 3 mins by turbidimetric method. The class given is functional, Oryctolagus cuniculus. A digest of the protocol:
as §1

Experiment [14] is described as follows: Antiplatelet activity against rabbit platelets assessed as inhibition of PAF-induced platelet aggregation at 10 ug/ml preincubated for 3 mins by turbidimetric method. The class given is functional, Oryctolagus cuniculus. The method in brief: as §1
Experiment [15] concerns Aorta. Nature of the experiment: Vasorelaxation activity in rat aorta assessed as inhibition of K+-induced contraction at 50 ug/ml preincubated for 15 mins relative to control. Format: functional. The method in brief:
as §2

The test system of experiment [16] is Aorta. Nature of the experiment: Vasorelaxation activity in rat aorta assessed as inhibition of K+-induced contraction at 15 ug/ml preincubated for 15 mins relative to control. The class given is functional. A digest of the protocol:
as §2

In experiment [17] the test system is Aorta. Nature of the experiment: Vasorelaxation activity in rat aorta assessed as inhibition of norepinephrine-induced phasic contraction at 50 ug/ml preincubated for 15 mins relative to control. Format: functional. A digest of the protocol: as §2
Experiment [18] concerns Aorta. Nature of the experiment: Vasorelaxation activity in rat aorta assessed as inhibition of norepinephrine-induced tonic contraction at 50 ug/ml preincubated for 15 mins relative to control. Format: functional. The method in brief: as §2
Experiment [19] can be described thus: Antiplatelet activity against rabbit platelets assessed as inhibition of thrombin-induced platelet aggregation at 100 ug/ml preincubated for 3 mins by turbidimetric method. The class given is functional, Oryctolagus cuniculus. A digest of the protocol:
as §1

The nature of experiment [20]: Antiplatelet activity against rabbit platelets assessed as inhibition of thrombin-induced platelet aggregation at 50 ug/ml preincubated for 3 mins by turbidimetric method. Format: functional, Oryctolagus cuniculus. A digest of the protocol: as §1
The nature of experiment [21]: Antiplatelet activity against rabbit platelets assessed as inhibition of thrombin-induced platelet aggregation at 20 ug/ml preincubated for 3 mins by turbidimetric method. Format: functional, Oryctolagus cuniculus. The method in brief: as §1
A short description of experiment [22]: Antiplatelet activity against rabbit platelets assessed as inhibition of thrombin-induced platelet aggregation at 10 ug/ml preincubated for 3 mins by turbidimetric method. The class given is functional, Oryctolagus cuniculus. The method in brief:
as §1

Experiment [23] in a line: Antiplatelet activity against rabbit platelets assessed as inhibition of arachidonic acid-induced platelet aggregation at 100 ug/ml preincubated for 3 mins by turbidimetric method. Format: functional, Oryctolagus cuniculus. The method in brief: as §1
A short description of experiment [24]: Antiplatelet activity against rabbit platelets assessed as inhibition of arachidonic acid-induced platelet aggregation at 20 ug/ml preincubated for 3 mins by turbidimetric method. The class given is functional, Oryctolagus cuniculus. The method in brief: as §1
The nature of experiment [25]: Antiplatelet activity against rabbit platelets assessed as inhibition of arachidonic acid-induced platelet aggregation at 10 ug/ml preincubated for 3 mins by turbidimetric method. Format: functional, Oryctolagus cuniculus. The method in brief:
as §1

Experiment [26] is described as follows: Antiplatelet activity against rabbit platelets assessed as inhibition of collagen-induced platelet aggregation at 100 ug/ml preincubated for 3 mins by turbidimetric method. The class given is functional, Oryctolagus cuniculus. A digest of the protocol:
as §1

The nature of experiment [27]: Antiplatelet activity against rabbit platelets assessed as inhibition of collagen-induced platelet aggregation at 20 ug/ml preincubated for 3 mins by turbidimetric method. Format: functional, Oryctolagus cuniculus. The method in brief:
as §1

A short description of experiment [28]: Antiplatelet activity against rabbit platelets assessed as inhibition of collagen-induced platelet aggregation at 10 ug/ml preincubated for 3 mins by turbidimetric method. Format: functional, Oryctolagus cuniculus. A digest of the protocol:
as §1

For the compound `COc1cccc2c1c1ccnc3ccc(=O)n2c31`, the Activity in experiment [1] is 84.8%; in the experiment with Aorta [2] it was 57.9%; in the experiment with Aorta [3], 74.5%; in the experiment with Aorta [4], 88.4%; in the experiment with Aorta [5] it was 78.9%; in [6], 90.3%. For the same compound, the Activity is reported as 80.4% in [7] and 76.3% in experiment [8].

Consider `COc1cc2nc(N3CCN(C(=O)c4ccco4)CC3)nc(N)c2cc1OC` [PRAZOSIN], for which the Activity with Aorta [9] and in the experiment with Aorta [10] was 0% each time.

Regarding `CCC(=O)CC/C=C\CC/C=C/C=C/C(=O)NCC(C)C` [LANYUAMIDE II], the Activity in [11] worked out at 0%; in experiment [12], 0%; in [13], 70.5%; in [14] it was 77.8%; in the experiment with Aorta [15] it was 36.1%; with Aorta [16], 72.5%. Besides, the Activity is 83.8% in the experiment on Aorta [17]; 78.5% with Aorta [18]; 0% in [19]; 35.9% in [20]; 75.2% in experiment [21]; 77.6% in [22]. The Activity in experiment [23] was 0%; in experiment [24], 0%; in [25], 44.2%; in [26], 0%; in experiment [27], 0%; in [28], 10.5%.

For the origin of these results see ChEMBL document CHEMBL1158680, “Chemical constituents and biological activities of the fruit of Zanthoxylum integrifoliolum” (1999).
